Data published in ChEMBL document CHEMBL3856258, “Phosphonate-based irreversible inhibitors of human γ-glutamyl transpeptidase (GGT). GGsTop is a non-toxic and highly selective inhibitor with critical electrostatic interaction with an active-site residue Lys562 for enhanced inhibitory activity” (Bioorg Med Chem, 2016).

Legend:
[1] = species on record: Homo sapiens; assay: Irreversible inhibition of human GGT using gamma-Glu-AMC as substrate assessed as association rate constant by […] analysis
Procedure, shortened: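 The enzyme source was a commercial human GGT preparation carrying bovine serum albumin as stabilizer (GGT <1% of protein). Hydrolytic activity was followed with γ-Glu-AMC as substrate. Irreversible inactivation was expressed as kon, the second-order rate constant for the inhibitor–enzyme reaction.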

[2] = Cytotoxicity against CHL cells assessed as chromatid gap at 1650 ug/ml preincubated for 6 hrs followed by 18 hrs incubation in fresh medium in absence of S9 fraction by Giemsa-staining-based microscopic analysis; format: toxicity, cell-based, Cricetulus griseus; settings: chinese hamster
[3] = test system: Escherichia coli; assay: Genotoxicity in Escherichia coli WP2uvrA assessed as number of revertant colonies per plate at 20.6 ug/plate after 20 mins in absence of S9 fraction by Ames test (reference value: 24); format: toxicity; settings: s9, 20 min
[4] = test system: Salmonella typhimurium; assay: Genotoxicity in Salmonella typhimurium TA98 assessed as number of revertant colonies per plate at 61.7 ug/plate after 20 mins in absence of S9 fraction by Ames test (reference value: 21); format: toxicity, organism-based; settings: salmonella enterica subsp. enterica serovar typhimurium
[5] = test system: Salmonella typhimurium; assay: Genotoxicity in Salmonella typhimurium TA98 assessed as number of revertant colonies per plate at 556 ug/plate after 20 mins in absence of S9 fraction by Ames test (reference value: 21); format: toxicity, organism-based; settings: salmonella enterica subsp. enterica serovar typhimurium
[6] = test system: Salmonella typhimurium; assay: Genotoxicity in Salmonella typhimurium TA98 assessed as number of revertant colonies per plate at 1667 ug/plate after 20 mins in absence of S9 fraction by Ames test (reference value: 21); format: toxicity, organism-based; settings: salmonella enterica subsp. enterica serovar typhimurium
[7] = test system: Salmonella typhimurium; assay: Genotoxicity in Salmonella typhimurium TA1537 assessed as number of revertant colonies per plate at 5000 ug/plate after 20 mins in absence of S9 fraction by Ames test (reference value: 9); format: toxicity, organism-based; settings: salmonella enterica subsp. enterica serovar typhimurium
[8] = test system: Salmonella typhimurium; assay: Genotoxicity in Salmonella typhimurium TA100 assessed as number of revertant colonies per plate at 556 ug/plate after 20 mins in presence of S9 fraction by Ames test (reference value: 142); format: toxicity, organism-based; settings: salmonella enterica subsp. enterica serovar typhimurium
[9] = test system: Salmonella typhimurium; assay: Genotoxicity in Salmonella typhimurium TA1535 assessed as number of revertant colonies per plate at 185 ug/plate after 20 mins in presence of S9 fraction by Ames test (reference value: 13); format: toxicity, organism-based; settings: salmonella enterica subsp. enterica serovar typhimurium
[10] = test system: Escherichia coli; assay: Genotoxicity in Escherichia coli WP2uvrA assessed as number of revertant colonies per plate at 20.6 ug/plate after 20 mins in presence of S9 fraction by Ames test (reference value: 26); format: toxicity; settings: s9, 20 min
[11] = test system: Escherichia coli; assay: Genotoxicity in Escherichia coli WP2uvrA assessed as number of revertant colonies per plate at 185 ug/plate after 20 mins in presence of S9 fraction by Ames test (reference value: 26); format: toxicity; settings: s9, 20 min
[12] = test system: Escherichia coli; assay: Genotoxicity in Escherichia coli WP2uvrA assessed as number of revertant colonies per plate at 1667 ug/plate after 20 mins in presence of S9 fraction by Ames test (reference value: 26); format: toxicity; settings: s9, 20 min
[13] = test system: Escherichia coli; assay: Genotoxicity in Escherichia coli WP2uvrA assessed as number of revertant colonies per plate at 5000 ug/plate after 20 mins in presence of S9 fraction by Ames test (reference value: 26); format: toxicity; settings: s9, 20 min
[14] = test system: Salmonella typhimurium; assay: Genotoxicity in Salmonella typhimurium TA98 assessed as number of revertant colonies per plate at 20.6 ug/plate after 20 mins in presence of S9 fraction by Ames test (reference value: 26); format: toxicity, organism-based; settings: salmonella enterica subsp. enterica serovar typhimurium
[15] = test system: Salmonella typhimurium; assay: Genotoxicity in Salmonella typhimurium TA1537 assessed as number of revertant colonies per plate at 556 ug/plate after 20 mins in presence of S9 fraction by Ames test (reference value: 15); format: toxicity, organism-based; settings: salmonella enterica subsp. enterica serovar typhimurium
[16] = test system: Salmonella typhimurium; assay: Genotoxicity in Salmonella typhimurium TA1537 assessed as number of revertant colonies per plate at 5000 ug/plate after 20 mins in presence of S9 fraction by Ames test (reference value: 15); format: toxicity, organism-based; settings: salmonella enterica subsp. enterica serovar typhimurium
[17] = Cytotoxicity against CHL cells assessed as growth rate at 2.16 ug/ml preincubated for 6 hrs followed by 18 hrs incubation in fresh medium in absence of S9 fraction by MTT assay relative to control; format: toxicity, cell-based, Cricetulus griseus; settings: chinese hamster, read-out: Activity
[18] = Cytotoxicity against CHL cells assessed as growth rate at 84.5 ug/ml preincubated for 6 hrs followed by 18 hrs incubation in fresh medium in absence of S9 fraction by MTT assay relative to control; format: toxicity, cell-based, Cricetulus griseus; settings: chinese hamster, read-out: Activity
[19] = Cytotoxicity against CHL cells assessed as growth rate at 211 ug/ml preincubated for 6 hrs followed by 18 hrs incubation in fresh medium in absence of S9 fraction by MTT assay relative to control; format: toxicity, cell-based, Cricetulus griseus; settings: chinese hamster, read-out: Activity
[20] = Cytotoxicity against CHL cells assessed as growth rate at 528 ug/ml preincubated for 6 hrs followed by 18 hrs incubation in fresh medium in absence of S9 fraction by MTT assay relative to control; format: toxicity, cell-based, Cricetulus griseus; settings: chinese hamster, read-out: Activity
[21] = Cytotoxicity against CHL cells assessed as growth rate at 33.8 ug/ml preincubated for 6 hrs followed by 18 hrs incubation in fresh medium in presence of S9 fraction by MTT assay relative to control; format: toxicity, cell-based, Cricetulus griseus; settings: chinese hamster, read-out: Activity
[22] = Cytotoxicity against CHL cells assessed as growth rate at 84.5 ug/ml preincubated for 6 hrs followed by 18 hrs incubation in fresh medium in presence of S9 fraction by MTT assay relative to control; format: toxicity, cell-based, Cricetulus griseus; settings: chinese hamster, read-out: Activity
[23] = Cytotoxicity against CHL cells assessed as growth rate at 3300 ug/ml preincubated for 6 hrs followed by 18 hrs incubation in fresh medium in presence of S9 fraction by MTT assay relative to control; format: toxicity, cell-based, Cricetulus griseus; settings: chinese hamster, read-out: Activity
[24] = Cytotoxicity against CHL cells assessed as growth rate at 33.8 ug/ml after 24 hrs in absence of S9 fraction by MTT assay relative to control; format: toxicity, cell-based, Cricetulus griseus; settings: chinese hamster, read-out: Activity
[25] = Cytotoxicity against CHL cells assessed as growth rate at 1320 ug/ml after 24 hrs in absence of S9 fraction by MTT assay relative to control; format: toxicity, cell-based, Cricetulus griseus; settings: chinese hamster, read-out: Activity
[26] = Cytotoxicity against CHL cells assessed as growth rate at 3300 ug/ml after 24 hrs in absence of S9 fraction by MTT assay relative to control; format: toxicity, cell-based, Cricetulus griseus; settings: chinese hamster, read-out: Activity
[27] = Cytotoxicity against CHL cells assessed as chromatid gap at 3300 ug/ml preincubated for 6 hrs followed by 18 hrs incubation in fresh medium in absence of S9 fraction by Giemsa-staining-based microscopic analysis; format: toxicity, cell-based, Cricetulus griseus; settings: chinese hamster
[28] = Cytotoxicity against CHL cells assessed as chromatid gap at 1650 ug/ml preincubated for 6 hrs followed by 18 hrs incubation in fresh medium in presence of S9 fraction by Giemsa-staining-based microscopic analysis; format: toxicity, cell-based, Cricetulus griseus; settings: chinese hamster
[29] = Hydrolytic stability of compound in D2O at pH >8.5 by 31P NMR spectroscopy; format: physicochemical
[30] = Cytotoxicity against CHL cells assessed as number of cells with numerical aberrations at 3300 ug/ml preincubated for 6 hrs followed by 18 hrs incubation in fresh medium in absence of S9 fraction by Giemsa-staining-based microscopic analysis relative to control; format: toxicity, cell-based, Cricetulus griseus; settings: chinese hamster
[31] = Cytotoxicity against CHL cells assessed as number of cells with numerical aberrations at 825 ug/ml after 24 hrs by Giemsa staining-based microscopic analysis relative to control; format: toxicity, cell-based, Cricetulus griseus; settings: chinese hamster
[32] = Cytotoxicity against CHL cells assessed as number of cells with numerical aberrations at 1650 ug/ml after 24 hrs by Giemsa staining-based microscopic analysis relative to control; format: toxicity, cell-based, Cricetulus griseus; settings: chinese hamster
[33] = Cytotoxicity against CHL cells assessed as number of cells with numerical aberrations at 3300 ug/ml after 24 hrs by Giemsa staining-based microscopic analysis relative to control; format: toxicity, cell-based, Cricetulus griseus; settings: chinese hamster

COP(=O)(CCC(N)C(=O)O)Oc1cccc(CC(=O)O)c1 (stereo not drawn)
K [1]: 51 M⁻¹ s⁻¹
Activity [2]: 0%
Activity [3]: 26
Activity [4]: 23
Activity [5]: 29
Activity [6]: 23
Activity [7]: 9
Activity [8]: 129
Activity [9]: 13
Activity [10]: 30
Activity [11]: 28
Activity [12]: 23
Activity [13]: 34
Activity [14]: 29
Activity [15]: 16
Activity [16]: 17
viability at 18 h, 2.16 ug/ml [17]: 103%
viability at 18 h, 84.5 ug/ml [18]: 102%
viability at 18 h, 211 ug/ml [19]: 101%
viability at 18 h, 528 ug/ml [20]: 101%
viability at 18 h, 33.8 ug/ml [21]: 101%
viability at 18 h, 84.5 ug/ml [22]: 100%
viability at 18 h, 3300 ug/ml [23]: 96.8%
viability at 24 h, 33.8 ug/ml [24]: 105%
viability at 24 h, 1320 ug/ml [25]: 92.6%
viability at 24 h, 3300 ug/ml [26]: 79.5%
Activity [27]: 0%
Activity [28]: 1%
Stability [29]: Unstable
Activity [30]: 0%
Activity [31]: 0%
Activity [32]: 0%
Activity [33]: 0%
